In ChEMBL document CHEMBL1137764, “Design, synthesis, antibacterial activity and physicochemical parameters of novel N-4-piperazinyl derivatives of norfloxacin” (Bioorg Med Chem, 2009):
Converted amounts (≈) assume the structure as drawn.

How the values were obtained:
Klebsiella pneumoniae [1] = test: Antimicrobial activity against Klebsiella pneumoniae at 16 ug/ml after 24 hrs by agar diffusion technique; format: functional; conditions: read-out: DIZ
Procedure, shortened: (§1)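 Strains came from a university microbiology department. Inocula were 10⁶ CFU/mL. Mueller-Hinton agar was seeded with culture, poured 3–4 mm thick, and 10 mm cups were bored. Compounds were dissolved in DMF (10 mg/mL stock), diluted, and the solution was placed in the cups. Plates were incubated at 37 °C overnight. Inhibition zone diameter (mm) was read at 24 h.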

Staphylococcus aureus [2] = test: Antimicrobial activity against Staphylococcus aureus at 4 ug/ml after 24 hrs by agar diffusion technique; format: functional; conditions: read-out: DIZ; procedure, shortened: as §1
Pseudomonas aeruginosa [3] = test: Antimicrobial activity against Pseudomonas aeruginosa at 16 ug/ml after 24 hrs by agar diffusion technique; format: functional; conditions: read-out: DIZ; procedure, shortened: as §1
Pseudomonas aeruginosa [4] = test: Antimicrobial activity against Pseudomonas aeruginosa at 512 ug/ml after 24 hrs by agar diffusion technique; format: functional; conditions: read-out: DIZ; procedure, shortened: as §1
Escherichia coli [5] = test: Antimicrobial activity against Escherichia coli at 512 ug/ml after 24 hrs by agar diffusion technique; format: functional; conditions: read-out: DIZ; procedure, shortened: as §1
Staphylococcus aureus [6] = test: Antimicrobial activity against Staphylococcus aureus after 24 hrs by agar diffusion technique; format: functional; conditions: for MIC: Staphylococcus aureus, 24 h
Procedure, shortened: (§2)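 Agar cup diffusion on Mueller-Hinton agar seeded from 10⁶ CFU/mL suspensions, with 10 mm cups in a 3–4 mm layer. Compounds were in DMF (10 mg/mL stock) at several concentrations. Plates were incubated at 37 °C and zones measured after 24 h. MIC was taken as the intercept of the plot of log concentration against inhibition zone diameter.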

Pseudomonas aeruginosa [7] = test: Antimicrobial activity against Pseudomonas aeruginosa at 128 ug/ml after 24 hrs by agar diffusion technique; format: functional; conditions: read-out: DIZ; procedure, shortened: as §1
Klebsiella pneumoniae [8] = test: Antimicrobial activity against Klebsiella pneumoniae at 64 ug/ml after 24 hrs by agar diffusion technique; format: functional; conditions: read-out: DIZ; procedure, shortened: as §1
Staphylococcus aureus [9] = test: Antimicrobial activity against Staphylococcus aureus at 64 ug/ml after 24 hrs by agar diffusion technique; format: functional; conditions: read-out: DIZ; procedure, shortened: as §1
Klebsiella pneumoniae [10] = test: Antimicrobial activity against Klebsiella pneumoniae after 24 hrs by agar diffusion technique; format: functional; conditions: for MIC: Klebsiella pneumoniae, 24 h; procedure, shortened: as §2
Escherichia coli [11] = test: Antimicrobial activity against Escherichia coli at 16 ug/ml after 24 hrs by agar diffusion technique; format: functional; conditions: read-out: DIZ; procedure, shortened: as §1
Staphylococcus aureus [12] = test: Antimicrobial activity against Staphylococcus aureus at 16 ug/ml after 24 hrs by agar diffusion technique; format: functional; conditions: read-out: DIZ; procedure, shortened: as §1
Escherichia coli [13] = test: Antimicrobial activity against Escherichia coli after 24 hrs by agar diffusion technique; format: functional; conditions: for MIC: Escherichia coli, 24 h; procedure, shortened: as §2
Escherichia coli [14] = test: Antimicrobial activity against Escherichia coli at 4 ug/ml after 24 hrs by agar diffusion technique; format: functional; conditions: read-out: DIZ; procedure, shortened: as §1
Klebsiella pneumoniae [15] = test: Antimicrobial activity against Klebsiella pneumoniae at 128 ug/ml after 24 hrs by agar diffusion technique; format: functional; conditions: read-out: DIZ; procedure, shortened: as §1
Pseudomonas aeruginosa [16] = test: Antimicrobial activity against Pseudomonas aeruginosa after 24 hrs by agar diffusion technique; format: functional; conditions: for MIC: Pseudomonas aeruginosa, 24 h; procedure, shortened: as §2
Pseudomonas aeruginosa [17] = test: Antimicrobial activity against Pseudomonas aeruginosa at 4 ug/ml after 24 hrs by agar diffusion technique; format: functional; conditions: read-out: DIZ; procedure, shortened: as §1
Pseudomonas aeruginosa [18] = test: Antimicrobial activity against Pseudomonas aeruginosa at 64 ug/ml after 24 hrs by agar diffusion technique; format: functional; conditions: read-out: DIZ; procedure, shortened: as §1
Klebsiella pneumoniae [19] = test: Antimicrobial activity against Klebsiella pneumoniae at 4 ug/ml after 24 hrs by agar diffusion technique; format: functional; conditions: read-out: DIZ; procedure, shortened: as §1
Klebsiella pneumoniae [20] = test: Antimicrobial activity against Klebsiella pneumoniae at 512 ug/ml after 24 hrs by agar diffusion technique; format: functional; conditions: read-out: DIZ; procedure, shortened: as §1
Escherichia coli [21] = test: Antimicrobial activity against Escherichia coli at 128 ug/ml after 24 hrs by agar diffusion technique; format: functional; conditions: read-out: DIZ; procedure, shortened: as §1
Escherichia coli [22] = test: Antimicrobial activity against Escherichia coli at 64 ug/ml after 24 hrs by agar diffusion technique; format: functional; conditions: read-out: DIZ; procedure, shortened: as §1
Staphylococcus aureus [23] = test: Antimicrobial activity against Staphylococcus aureus at 128 ug/ml after 24 hrs by agar diffusion technique; format: functional; conditions: read-out: DIZ; procedure, shortened: as §1
Staphylococcus aureus [24] = test: Antimicrobial activity against Staphylococcus aureus at 512 ug/ml after 24 hrs by agar diffusion technique; format: functional; conditions: read-out: DIZ; procedure, shortened: as §1
[25] = Octanol-phosphate buffer partition coefficient, log D at pH 7.4 by spectrophotometry; format: physicochemical
Procedure, shortened: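 Shake-flask method. A 0.2 mg/mL stock was diluted into pH 7.4 phosphate buffer and mixed with an equal volume of n-octanol, phases mutually presaturated and protected from light. Samples were vortexed 3 min, then shaken 5 h at 25 °C. Both phases were assayed by UV at 270–280 nm. D is the molar concentration ratio, octanol to aqueous.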

SMILES	zone of inhibition at 16 µg/mL (Klebsiella pneumoniae [1])	zone of inhibition at 16 µg/mL (Pseudomonas aeruginosa [3])	zone of inhibition at 512 µg/mL (Pseudomonas aeruginosa [4])	zone of inhibition at 512 µg/mL (Escherichia coli [5])	logMIC (Staphylococcus aureus [6])	MIC (Staphylococcus aureus [6])	zone of inhibition at 128 µg/mL (Pseudomonas aeruginosa [7])	zone of inhibition at 64 µg/mL (Klebsiella pneumoniae [8])	logMIC (Klebsiella pneumoniae [10])	MIC (Klebsiella pneumoniae [10])	zone of inhibition at 16 µg/mL (Escherichia coli [11])	logMIC (Escherichia coli [13])	MIC (Escherichia coli [13])	zone of inhibition at 4 µg/mL (Escherichia coli [14])	zone of inhibition at 128 µg/mL (Klebsiella pneumoniae [15])	logMIC (Pseudomonas aeruginosa [16])	MIC (Pseudomonas aeruginosa [16])	zone of inhibition at 4 µg/mL (Pseudomonas aeruginosa [17])	zone of inhibition at 64 µg/mL (Pseudomonas aeruginosa [18])	zone of inhibition at 4 µg/mL (Klebsiella pneumoniae [19])	also measured
CCn1cc(C(=O)O)c(=O)c2cc(F)c(N3CCN(CN4C(=O)c5ccccc5C4=O)CC3)cc21	0 mm	0 mm	12 mm	9 mm	2.71	> 512 µg/mL	10 mm	4 mm	0.95	9 µg/mL (≈ 18.8 µM)	0 mm	2.11	128 µg/mL (≈ 268 µM)	0 mm	8 mm	1.81	64 µg/mL (≈ 134 µM)	0 mm	0 mm	0 mm	zone of inhibition at 4 µg/mL (Staphylococcus aureus [2]): 0 mm; zone of inhibition at 64 µg/mL (Staphylococcus aureus [9]): 0 mm; zone of inhibition at 16 µg/mL (Staphylococcus aureus [12]): 0 mm; zone of inhibition at 512 µg/mL (Klebsiella pneumoniae [20]): 10 mm; zone of inhibition at 128 µg/mL (Escherichia coli [21]): 0 mm; zone of inhibition at 64 µg/mL (Escherichia coli [22]): 0 mm; zone of inhibition at 128 µg/mL (Staphylococcus aureus [23]): 0 mm; zone of inhibition at 512 µg/mL (Staphylococcus aureus [24]): 0 mm
CCn1cc(C(=O)O)c(=O)c2cc(F)c(N3CCNCC3)cc21 [NORFLOXACIN]	0 mm	2 mm	20 mm	19 mm	1.81	64 µg/mL (≈ 200 µM)	15 mm	5 mm	0	8 µg/mL (≈ 25.1 µM)	0 mm	1.45	14 µg/mL (≈ 43.8 µM)	0 mm	8 mm	0.95	9 µg/mL (≈ 28.2 µM)	0 mm	5 mm	0 mm	zone of inhibition at 4 µg/mL (Staphylococcus aureus [2]): 0 mm; logD [25]: -0.41; zone of inhibition at 64 µg/mL (Staphylococcus aureus [9]): 0 mm; zone of inhibition at 16 µg/mL (Staphylococcus aureus [12]): 0 mm; zone of inhibition at 512 µg/mL (Klebsiella pneumoniae [20]): 12 mm; zone of inhibition at 128 µg/mL (Escherichia coli [21]): 6 mm; zone of inhibition at 64 µg/mL (Escherichia coli [22]): 4 mm; zone of inhibition at 128 µg/mL (Staphylococcus aureus [23]): 3 mm; zone of inhibition at 512 µg/mL (Staphylococcus aureus [24]): 20 mm
CCn1cc(C(=O)O)c(=O)c2cc(F)c(N3CCN(Cn4cnc5ccccc54)CC3)cc21	0 mm	0 mm	15 mm	10 mm	2.11	128 µg/mL (≈ 285 µM)	0 mm	3 mm	1.15	14 µg/mL (≈ 31.1 µM)	3 mm	0.6	4 µg/mL (≈ 8.9 µM)	0 mm	8 mm	2.11	128 µg/mL (≈ 285 µM)	0 mm	0 mm	0 mm	zone of inhibition at 4 µg/mL (Staphylococcus aureus [2]): 0 mm; logD [25]: -0.043; zone of inhibition at 64 µg/mL (Staphylococcus aureus [9]): 0 mm; zone of inhibition at 16 µg/mL (Staphylococcus aureus [12]): 0 mm; zone of inhibition at 512 µg/mL (Klebsiella pneumoniae [20]): 20 mm; zone of inhibition at 128 µg/mL (Escherichia coli [21]): 7 mm; zone of inhibition at 64 µg/mL (Escherichia coli [22]): 6 mm; zone of inhibition at 128 µg/mL (Staphylococcus aureus [23]): 0 mm; zone of inhibition at 512 µg/mL (Staphylococcus aureus [24]): 3 mm
CCn1cc(C(=O)O)c(=O)c2cc(F)c(N3CCN(c4nnc(-c5ccccc5)c(-c5ccccc5)n4)CC3)cc21	0 mm	0 mm	0 mm	0 mm	1.81	64 µg/mL (≈ 116 µM)	0 mm	0 mm	2.71	> 512 µg/mL	0 mm	2.71	> 512 µg/mL	0 mm	0 mm	2.71	> 512 µg/mL	0 mm	0 mm	0 mm	logD [25]: -0.072; zone of inhibition at 512 µg/mL (Klebsiella pneumoniae [20]): 0 mm; zone of inhibition at 128 µg/mL (Escherichia coli [21]): 0 mm; zone of inhibition at 64 µg/mL (Escherichia coli [22]): 0 mm
CCn1cc(C(=O)O)c(=O)c2cc(F)c(N3CCN(C4CCCC4)CC3)cc21	0 mm	0 mm	0 mm	8 mm	1.04	11 µg/mL (≈ 28.4 µM)	0 mm	2 mm	1.11	13 µg/mL (≈ 33.6 µM)	0 mm	1.81	64 µg/mL (≈ 165 µM)	0 mm	3 mm	2.71	> 512 µg/mL	0 mm	0 mm	0 mm	zone of inhibition at 4 µg/mL (Staphylococcus aureus [2]): 0 mm; zone of inhibition at 64 µg/mL (Staphylococcus aureus [9]): 4 mm; zone of inhibition at 16 µg/mL (Staphylococcus aureus [12]): 0 mm; zone of inhibition at 512 µg/mL (Klebsiella pneumoniae [20]): 8 mm; zone of inhibition at 128 µg/mL (Escherichia coli [21]): 3 mm; zone of inhibition at 64 µg/mL (Escherichia coli [22]): 0 mm; zone of inhibition at 128 µg/mL (Staphylococcus aureus [23]): 7 mm; zone of inhibition at 512 µg/mL (Staphylococcus aureus [24]): 15 mm
